In ChEMBL document CHEMBL1772991, “Synthesis and structure-activity relationship of tricyclic carboxylic acids as novel anti-histamines” (Bioorg Med Chem, 2011):

Experiments:
[1] = Permeability from apical to basolateral side of human Caco2 cells after 120 mins; conditions: Caco-2
Histamine H1 receptor = Histamine H1 receptor (Homo sapiens, UniProt P35367); assay: Displacement of [3H]pyrilamine from human histamine H1 receptor expressed in CHO-K1 cells after 60 mins by scintillation counting; type: cell-based
Chain of Histamine H1 receptor (P35367 whole entry): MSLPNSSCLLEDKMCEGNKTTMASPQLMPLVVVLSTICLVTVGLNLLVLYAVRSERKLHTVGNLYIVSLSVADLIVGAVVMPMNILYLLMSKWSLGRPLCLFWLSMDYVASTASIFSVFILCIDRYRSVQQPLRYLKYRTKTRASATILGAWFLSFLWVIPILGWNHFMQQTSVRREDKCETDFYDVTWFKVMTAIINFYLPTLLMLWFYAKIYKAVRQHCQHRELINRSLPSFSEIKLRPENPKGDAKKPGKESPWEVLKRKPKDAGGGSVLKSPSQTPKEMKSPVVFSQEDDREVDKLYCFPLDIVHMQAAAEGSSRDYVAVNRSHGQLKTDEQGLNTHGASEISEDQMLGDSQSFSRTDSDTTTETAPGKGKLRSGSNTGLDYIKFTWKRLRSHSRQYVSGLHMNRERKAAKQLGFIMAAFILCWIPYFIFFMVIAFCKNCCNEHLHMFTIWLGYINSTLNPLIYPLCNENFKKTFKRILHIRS

[2] = target: T1, Adrenergic receptor alpha-1 (Homo sapiens, UniProt P35348+P25100+P35368); assay: Displacement of [3H]prazosin from human adrenergic alpha1 expressed in CHO-K1 cells after 30 mins by scintillation counting; type: cell-based
T1 sequence (P35348 whole entry): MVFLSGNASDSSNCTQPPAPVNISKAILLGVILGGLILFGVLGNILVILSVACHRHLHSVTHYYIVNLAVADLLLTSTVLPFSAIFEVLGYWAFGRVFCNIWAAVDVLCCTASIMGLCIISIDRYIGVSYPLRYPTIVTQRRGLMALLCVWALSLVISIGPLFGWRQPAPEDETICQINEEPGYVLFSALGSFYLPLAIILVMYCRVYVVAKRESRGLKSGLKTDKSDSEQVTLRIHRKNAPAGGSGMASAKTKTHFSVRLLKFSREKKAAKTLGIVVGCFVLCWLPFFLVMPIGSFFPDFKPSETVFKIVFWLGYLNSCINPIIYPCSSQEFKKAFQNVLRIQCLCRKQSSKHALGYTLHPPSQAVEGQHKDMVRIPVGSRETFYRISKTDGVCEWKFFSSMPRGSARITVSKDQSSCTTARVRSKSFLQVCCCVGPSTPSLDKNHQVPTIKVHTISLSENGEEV
T1 sequence (P25100 whole entry): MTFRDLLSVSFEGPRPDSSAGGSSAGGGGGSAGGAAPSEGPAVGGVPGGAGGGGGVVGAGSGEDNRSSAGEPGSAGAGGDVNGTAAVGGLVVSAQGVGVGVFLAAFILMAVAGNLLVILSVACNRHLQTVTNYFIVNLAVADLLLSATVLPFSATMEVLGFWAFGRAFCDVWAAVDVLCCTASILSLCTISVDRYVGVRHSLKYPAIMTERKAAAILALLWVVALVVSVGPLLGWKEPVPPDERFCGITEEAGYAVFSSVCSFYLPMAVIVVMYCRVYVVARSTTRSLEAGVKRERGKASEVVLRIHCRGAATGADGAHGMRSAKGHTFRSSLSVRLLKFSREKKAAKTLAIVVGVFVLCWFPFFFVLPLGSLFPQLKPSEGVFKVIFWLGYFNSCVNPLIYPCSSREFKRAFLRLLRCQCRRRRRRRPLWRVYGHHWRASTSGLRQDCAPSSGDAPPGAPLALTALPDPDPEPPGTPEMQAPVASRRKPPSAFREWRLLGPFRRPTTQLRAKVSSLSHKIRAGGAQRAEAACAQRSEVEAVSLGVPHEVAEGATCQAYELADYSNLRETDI
T1 sequence (P35368 whole entry): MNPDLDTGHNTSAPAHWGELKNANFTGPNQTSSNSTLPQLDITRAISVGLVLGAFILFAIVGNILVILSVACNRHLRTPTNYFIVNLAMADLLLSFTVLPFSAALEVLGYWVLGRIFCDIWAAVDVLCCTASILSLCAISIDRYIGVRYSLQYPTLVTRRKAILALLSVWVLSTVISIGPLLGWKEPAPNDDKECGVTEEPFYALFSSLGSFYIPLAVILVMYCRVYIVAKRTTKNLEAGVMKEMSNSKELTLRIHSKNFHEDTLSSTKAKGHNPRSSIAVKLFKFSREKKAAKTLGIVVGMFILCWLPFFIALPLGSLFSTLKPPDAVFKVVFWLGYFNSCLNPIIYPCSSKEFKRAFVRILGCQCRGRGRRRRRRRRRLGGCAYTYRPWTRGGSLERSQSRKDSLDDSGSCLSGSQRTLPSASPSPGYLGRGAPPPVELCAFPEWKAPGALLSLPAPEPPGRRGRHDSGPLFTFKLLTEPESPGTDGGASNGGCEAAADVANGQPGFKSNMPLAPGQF
In short: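 Membranes from stable recombinant CHO-K1 cells expressing human α1 adrenoceptor were incubated with graded compound concentrations and 0.3 nM [3H]-prazosin in 50 mM Tris-HCl pH 7.6 for 30 min at room temperature. Nonspecific binding was defined with 1 µM prazosin. Samples were filtered on GF/B, washed and scintillation counted; specific binding is total minus nonspecific. Single experiment.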

[3] = Oral bioavailability in fasted rat at 10 mg/kg after 24 hrs; type: ADME, organism-based; conditions: in vivo
In short: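 Fasted male rats (n = 3 per route). Dosing: 1 mg/kg i.v. in 5% glucose/0.1 N HCl (9:1), or 10 mg/kg p.o. as a 0.5% methylcellulose suspension. Jugular blood sampled up to 24 h (po: 15, 30 min, 1, 2, 4, 6, 24 h) and plasma stored at -70 °C. AUCs taken from plasma concentration–time courses. BA = (AUCpo/Dpo)/(AUCiv/Div) × 100.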

Mus musculus [4] = assay: Antiinflammatory activity in ovalbumin-sensitized BALB/c mouse biphasic allergic model assessed as late type reaction at 10 mg/kg, po administered 1 hr before ovalbumin challenge measured 24 hrs after elicitation by ear swelling assay; type: functional
In short: (§1)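 Female Balb/c mice, 8 weeks old, sensitized i.p. with OVA plus alum. Two weeks later, compound given orally as a 0.5% methylcellulose suspension at 10 mg/kg, 1 h before intradermal OVA into the ear.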

Homo sapiens = organism: Homo sapiens; assay: Ratio of IC50 for human adrenergic alpha1 to IC50 for human histamine H1 receptor
Mus musculus [5] = assay: Antiinflammatory activity in ovalbumin-sensitized BALB/c mouse biphasic allergic model assessed as immediate type reaction at 10 mg/kg, po administered 1 hr before ovalbumin challenge measured 1 hr after elicitation by ear swelling assay; type: functional; in short: as §1
Mus musculus [6] = assay: In vivo antihistaminic activity at histamine H1 receptor in ddY mouse assessed as inhibition of histamine-induced skin vascular permeability at 3 mg/kg, po administered 1 hr before histamine challenge by Evan's blue staining; type: functional
In short: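 Female ddY mice, 8 weeks old, dosed orally at 3 mg/kg as a suspension in 0.5% methylcellulose, 1 h before intradermal histamine ([…]) into back skin, following i.v. Evans blue. Mice sacrificed 30 min after histamine; dyed area measured. % inhibition, mean ± SE of six mice.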

Mus musculus [7] = organism: Mus musculus; assay: Ex vivo receptor occupancy of histamine H1 receptor in mouse brain at ED70 after 30 mins by scintillation counting; type: functional
Mus musculus [8] = organism: Mus musculus; assay: animal or person; type: functional; conditions: ddY, po

Papp A→B at 2 h [1] [×10⁻⁶ cm/s] | IC50 (Histamine H1 receptor) [nM] | SMILES | further results
4.7 | 540 | Cn1c(N2CCN(CC/C=C3\c4ccccc4COc4ccc(CC(=O)O)cc43)CC2)cc(=O)n(C)c1=O | 
4 | 92 | Cn1c(N2CCCN(CC/C=C3/c4ccccc4COc4ccc(CC(=O)O)cc43)CC2)cc(=O)n(C)c1=O | inhibition in vivo at 3 mg/kg (Mus musculus [6]): 32%
3.8 | 63 | Cn1c(N2CCCN(CC/C=C3/c4ccccc4COc4ccc(C(=O)O)cc43)CC2)cc(=O)n(C)c1=O | 
3 | 255 | Cn1c(N2CCN(CCCN3c4ccccc4COc4ccc(CC(=O)O)cc43)CC2)cc(=O)n(C)c1=O | 
2.6 | 54 | Cn1c(N2CCCN(CCCN3c4ccccc4CCc4ccc(CC(=O)O)cc43)CC2)cc(=O)n(C)c1=O | 
 | 140 | Cn1c(N2CCN(CCCN3c4ccccc4COc4ccc(C(=O)O)cc43)CC2)cc(=O)n(C)c1=O | Activity (Mus musculus [7]): 20%
7 | 75 | Cn1c(N2CCCN(CCCN3c4ccccc4CCc4ccc(C(C)(C)C(=O)O)cc43)CC2)cc(=O)n(C)c1=O | bioavailability [3]: 14%; inhibition in vivo at 3 mg/kg (Mus musculus [6]): 67%

Continued, molecule first:

SMILES | Papp A→B at 2 h [1] [×10⁻⁶ cm/s] | IC50 (Histamine H1 receptor) [nM] | further results
Cn1c(N2CCCN(CC/C=C3/c4ccccc4CCc4ccc(CC(=O)O)cc43)CC2)cc(=O)n(C)c1=O | 4.8 | 135 | 
Cn1c(N2CCN(CC/C=C3/c4ccccc4COc4ccc(CC(=O)O)cc43)CC2)cc(=O)n(C)c1=O | 7.3 | 84 | IC50 [2]: 4800 nM; bioavailability [3]: 76%; inhibition in vivo at 10 mg/kg (Mus musculus [4]): 78%; Ratio IC50 (Homo sapiens): 57; inhibition in vivo at 10 mg/kg (Mus musculus [5]): 105%; inhibition in vivo at 3 mg/kg (Mus musculus [6]): 53%
Cn1c(N2CCN(CC/C=C3/c4ccccc4COc4ccc(C(=O)O)cc43)CC2)cc(=O)n(C)c1=O |  | 325 | 
Cn1c(N2CCCN(CCCN3c4cc(C(=O)O)ccc4COc4ccccc43)CC2)cc(=O)n(C)c1=O | 1.6 | 530 | 
CC(C(=O)O)c1ccc2c(c1)N(CCCN1CCCN(c3cc(=O)n(C)c(=O)n3C)CC1)c1ccccc1CO2 (stereo not drawn) | 1.9 | 128 | 
Cn1c(N2CCCN(CC/C=C3/c4ccccc4CCc4ccc(C(=O)O)cc43)CC2)cc(=O)n(C)c1=O | 6.9 | 153 | 
Cn1c(N2CCCN(CCCN3c4ccccc4COc4ccc(C(=O)O)cc43)CC2)cc(=O)n(C)c1=O | 6.3 | 41 | bioavailability [3]: 23%; inhibition in vivo at 3 mg/kg (Mus musculus [6]): 87%
Cn1c(N2CCCN(CCCN3c4ccccc4COc4ccc(C(C)(C)C(=O)O)cc43)CC2)cc(=O)n(C)c1=O | 4.6 | 150 | 
CC(C)(C(=O)O)c1ccc(C(O)CCCN2CCC(C(O)(c3ccccc3)c3ccccc3)CC2)cc1 (stereo not drawn) [FEXOFENADINE] |  |  | inhibition in vivo at 10 mg/kg (Mus musculus [4]): 6%; Activity (Mus musculus [7]): 12%; inhibition in vivo at 10 mg/kg (Mus musculus [5]): 61%
Cn1c(N2CCCN(CCCN3c4ccccc4COc4ccc(CC(=O)O)cc43)CC2)cc(=O)n(C)c1=O | 1.6 | 128 | 
CN1CCC(=C2c3ccccc3CC(=O)c3sccc32)CC1 [KETOTIFEN] |  |  | inhibition in vivo at 10 mg/kg (Mus musculus [4]): 3%; ED70 (Mus musculus [8]): 0.067 mg/kg; inhibition in vivo at 10 mg/kg (Mus musculus [5]): 119%
Cn1c(N2CCCN(CCCN3c4ccccc4CCc4ccc(C(=O)O)cc43)CC2)cc(=O)n(C)c1=O | 4.4 | 70 | bioavailability [3]: 33%; inhibition in vivo at 10 mg/kg (Mus musculus [4]): 46%; inhibition in vivo at 10 mg/kg (Mus musculus [5]): 30%; inhibition in vivo at 3 mg/kg (Mus musculus [6]): 50%
Cn1c(N2CCN(CCCN3c4ccccc4Sc4ccc(CC(=O)O)cc43)CC2)cc(=O)n(C)c1=O |  |  | IC50 [2]: 430 nM; inhibition in vivo at 10 mg/kg (Mus musculus [4]): 64%; ED70 (Mus musculus [8]): 1.61 mg/kg; Activity (Mus musculus [7]): 38%; Ratio IC50 (Homo sapiens): 11; inhibition in vivo at 10 mg/kg (Mus musculus [5]): 73%; inhibition in vivo at 3 mg/kg (Mus musculus [6]): 82%
Cn1c(N2CCN(CC/C=C3/c4ccccc4CCc4ccc(CC(=O)O)cc43)CC2)cc(=O)n(C)c1=O | 14.7 | 195 | 
